Reference: ChEMBL document CHEMBL4371102, “Tricholopardins A and B, Anti-inflammatory Terpenoids from the Fruiting Bodies of Tricholoma pardinum” (J Nat Prod, 2019)
Peptide text beside a SMILES is read from it. * marks the point of attachment. Cbz = O=C(OCc1ccccc1)*

What was measured:
RAW264.7 [1] = experiment: Anti-inflammatory activity against mouse RAW264.7 cells assessed as inhibition of LPS-stimulated NO production after 18 hrs by Griess reagent based assay; type: functional, cell-based; conditions: RAW264.7, 18 h
Summary of the method: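 RAW264.7 cells were seeded at 2 × 10^5 cells/well in RPMI 1640 with 10% FBS (37 °C, 5% CO2) and preincubated 24 h. They were then exposed 18 h to serial dilutions up to 25 μM (DMSO stock diluted in medium) with LPS 1 μg/mL. Supernatant was mixed 1:1 with Griess reagent for 5 min, and absorbance was read at 570 nm, in triplicate. MG-132 served as positive control.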

RAW264.7 [2] = experiment: Anti-inflammatory activity against mouse RAW264.7 cells assessed as inhibition of LPS-stimulated TNFalpha production preincubated for 30 mins followed by LPS addition and measured after 24 hrs by ELISA; type: functional, cell-based
Summary of the method: (§1)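 Cells kept at 37 °C in 5% CO2 with 10% heat-inactivated FBS and 1% penicillin: RAW264.7 in DMEM, THP-1 in RPMI 1640. Cells were pretreated 30 min with compound (2.5–20 μM, from DMSO solution) or dexamethasone (5 μM, positive control), then stimulated with LPS 1 μg/mL for 24 h. Supernatant TNF-α, IL-1β and PGE2 were measured by ELISA. Mean ± SD, n = 3; one-way ANOVA with Dunnett's T3 and two-tailed t test.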

RAW264.7 [3] = experiment: Anti-inflammatory activity against mouse RAW264.7 cells assessed as inhibition of LPS-stimulated IL-1beta production preincubated for 30 mins followed by LPS addition and measured after 24 hrs by ELISA; type: functional, cell-based; summary of the method: as §1
RAW264.7 [4] = experiment: Anti-inflammatory activity against mouse RAW264.7 cells assessed as inhibition of LPS-stimulated PGE2 production preincubated for 30 mins followed by LPS addition and measured after 24 hrs by ELISA; type: functional, cell-based; summary of the method: as §1
THP-1 [5] = experiment: Anti-inflammatory activity against human THP1 cells assessed as inhibition of LPS-stimulated TNFalpha production preincubated for 30 mins followed by LPS addition and measured after 24 hrs by ELISA; type: functional, cell-based; summary of the method: as §1
THP-1 [6] = experiment: Anti-inflammatory activity against human THP1 cells assessed as inhibition of LPS-stimulated IL-1beta production preincubated for 30 mins followed by LPS addition and measured after 24 hrs by ELISA; type: functional, cell-based; summary of the method: as §1
THP-1 [7] = experiment: Anti-inflammatory activity against human THP1 cells assessed as inhibition of LPS-stimulated PGE2 production preincubated for 30 mins followed by LPS addition and measured after 24 hrs by ELISA; type: functional, cell-based; summary of the method: as §1
RAW264.7 [8] = experiment: Anti-inflammatory activity against mouse RAW264.7 cells assessed as inhibition of LPS-stimulated TNFalpha production at 20 uM preincubated for 30 mins followed by LPS addition and measured after 24 hrs by ELISA relative to control; type: functional; summary of the method: as §1
RAW264.7 [9] = experiment: Anti-inflammatory activity against mouse RAW264.7 cells assessed as inhibition of LPS-stimulated IL-1beta production at 20 uM preincubated for 30 mins followed by LPS addition and measured after 24 hrs by ELISA relative to control; type: functional; summary of the method: as §1
RAW264.7 [10] = experiment: Anti-inflammatory activity against mouse RAW264.7 cells assessed as inhibition of LPS-stimulated PGE2 production at 20 uM preincubated for 30 mins followed by LPS addition and measured after 24 hrs by ELISA relative to control; type: functional; summary of the method: as §1
THP-1 [11] = experiment: Anti-inflammatory activity against human THP1 cells assessed as inhibition of LPS-stimulated TNFalpha production at 20 uM preincubated for 30 mins followed by LPS addition and measured after 24 hrs by ELISA relative to control; type: functional; summary of the method: as §1
THP-1 [12] = experiment: Anti-inflammatory activity against human THP1 cells assessed as inhibition of LPS-stimulated IL-1beta production at 20 uM preincubated for 30 mins followed by LPS addition and measured after 24 hrs by ELISA relative to control; type: functional; summary of the method: as §1
[13] = Cytotoxicity against mouse RAW264.7 cells assessed as cell viability up to 20 uM by MTS assay relative to control; type: cell-based; conditions: read-out: Activity
Summary of the method: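 RAW264.7 macrophages were grown in DMEM with 10% heat-inactivated FBS and 1% penicillin (37 °C, 5% CO2), detached with trypsin-EDTA and seeded in 96-well plates. At 80% confluence they were treated with compound at 2.5–20 μM (dissolved in DMSO). Viability was read by MTS following the kit instructions.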

Row | SMILES | IC50 (RAW264.7 [1]) [µM] | inhibition (RAW264.7 [2]) | inhibition (RAW264.7 [3]) | inhibition (RAW264.7 [4]) | inhibition (THP-1 [5]) | inhibition (THP-1 [6]) | inhibition (THP-1 [7]) | inhibition at 20 µM (RAW264.7 [8]) [%] | inhibition at 20 µM (RAW264.7 [9]) [%] | inhibition at 20 µM (RAW264.7 [10]) [%] | inhibition at 20 µM (THP-1 [11]) [%] | inhibition at 20 µM (THP-1 [12]) [%] | viability [13] [%]
1 | CC(C)C[C@@H](C=O)NC(=O)[C@H](CC(C)C)NC(=O)[C@H](CC(C)C)NC(=O)OCc1ccccc1 [MG-132] (Cbz-Leu-Leu-Leu-aldehyde) | 0.16 |  |  |  |  |  |  |  |  |  |  |  | 
2 | C=C1CC[C@@H](CCO)C(C)(C)[C@H]1C/C=C1/C(=O)OC[C@@H]1O | 16.2 |  |  |  |  |  |  |  |  |  |  |  | 
3 | CC1=C(C=O)C(C)(C)[C@H](CC[C@H]2CC[C@]3(OC2)O[C@@]2(O)CC[C@]3(C)OC2(C)C)CC1 | 0.08 | Dose-dependent effect | Dose-dependent effect | Dose-dependent effect | Dose-dependent effect | Dose-dependent effect | Dose-dependent effect | 70.9 | 94.3 | 92.5 | 99.9 | 99.3 | 60
